Laboratory results as given in ChEMBL document CHEMBL1137203, “Anti-AIDS agents. 60. Substituted 3'R,4'R-di-O-(-)-camphanoyl-2',2'-dimethyldihydropyrano[2,3-f]chromone (DCP) analogues as potent anti-HIV agents” (J Med Chem, 2004).
Several values for one entry are separate records, joined by “and”; a condition that tells them apart may be missing. Equal values may be shown once.

Key:
[1] = tested on: Human immunodeficiency virus 1; assay: Effective concentration against HIV IIIB replication in H9 lymphocytes
[2] = Inhibitory concentration against HIV-I RTMDR1 in MT-4 cells; assay type: functional, cell-based, Human immunodeficiency virus 1; details: mt4
[3] = tested on: Human immunodeficiency virus 3; assay: Inhibitory concentration against HIV IIIB replication in H9 lymphocytes; assay type: functional, organism-based, human immunodeficiency virus type IIIB; details: Human immunodeficiency virus 1
[4] = Effective concentration against HIV-I RTMDR1 in MT-4 cells; assay type: functional, cell-based, human immunodeficiency virus type i; details: mt4
Method in brief: (§1)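 MT4 cells (6 × 10⁵ cells/mL) were infected with diluted HIV-1 RTMDR1/MT2 stock (RT mutations L74V, M41L, V106A, T215Y) at MOI 0.001 TCID₅₀/cell. Compounds were added at various concentrations in RPMI 1640 with 10% FBS, then incubated at 37 °C in humidified CO₂. Medium containing compound was replenished on day 2. p24 in day-4 supernatants was measured by ELISA.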

[5] = Therapeutic index was determined; details: for selectivity ratio: read-out: TI
[6] = Effective concentration against HIV-I RTMDR1 in MT-4 cells; NS=No suppression at 10 ug/ml; assay type: functional, cell-based, human immunodeficiency virus type i; details: mt4
Method in brief: as §1

`CC(=O)O[C@@H]1[C@H](OC(=O)C23CCC(C)(C(=O)O2)C3(C)C)c2c(ccc3c(=O)cc(C)oc23)OC1(C)C` (some centres not stated) showed an EC50 [1] of 2.29 µM, an IC50 [2] greater than 40.2 µM and an IC50 [3] greater than 50 µM. It also gave an EC50 [4] of 2.2 µM, a TI [5] of 18.2 and a selectivity ratio [5] of 21.9.

For `Cc1cc(=O)c2ccc3c(c2o1)[C@@H](OC(=O)C12CCC(C)(C(=O)O1)C2(C)C)[C@@H](OC(=O)C(C)C)C(C)(C)O3` (some centres not stated), the EC50 [1] was 0.88 µM, the IC50 [2] was 17.1 µM and the IC50 [3] was 40.7 µM. The EC50 [4] was 0.3 µM, the TI [5] was 56.3 and the selectivity ratio [5] was 46.

Work on `CC1(C)Oc2ccc3ccc(=O)oc3c2[C@@H](OC(=O)C23CCC(C)(C(=O)O2)C3(C)C)[C@H]1OC(=O)C12CCC(C)(C(=O)O1)C2(C)C` (some centres not stated) yielded an EC50 [1] of 0.04 µM, an IC50 [2] greater than 16.1 µM and an IC50 [3] greater than 16.1 µM. The EC50 [4] was 12.1 µM.

Molecule `CC(C)c1cc(=O)c2ccc3c(c2o1)[C@@H](OC(=O)C12CCC(C)(C(=O)O1)C2(C)C)[C@@H](OC(=O)C12CCC(C)(C(=O)O1)C2(C)C)C(C)(C)O3` (some centres not stated) has an EC50 [1] of 0.07 µM, an IC50 [2] greater than 15 µM and an IC50 [3] of 33.4 µM. For the same molecule, the EC50 [4] was 0.14 µM, the TI [5] was 483 and the selectivity ratio [5] was greater than 111.

For `CC(C)C(=O)O[C@@H]1[C@H](OC(=O)C23CCC(C)(C(=O)O2)C3(C)C)c2c(ccc3c(=O)cc(-c4ccccc4)oc23)OC1(C)C` (some centres not stated), the EC50 [6] was “No suppression”, the EC50 [1] was 1.68 µM and the IC50 [3] was greater than 42.5 µM. The selectivity ratio [5] was 25.3.

For `CCc1cc(=O)c2cc(C(C)(C)C)c3c(c2o1)[C@@H](OC(=O)C12CCC(C)(C(=O)O1)C2(C)C)[C@@H](OC(=O)C12CCC(C)(C(=O)O1)C2(C)C)C(C)(C)O3` (some centres not stated), the EC50 [1] was 1.62 µM, the IC50 [2] was greater than 14.2 µM and the IC50 [3] was 35.4 µM. For the same molecule, the EC50 [4] was 7.36 µM.

With `CC1(C)Oc2ccc3c(=O)cc(-c4ccccc4)oc3c2[C@@H](OC(=O)C23CCC(C)(C(=O)O2)C3(C)C)[C@H]1OC(=O)C12CCC(C)(C(=O)O1)C2(C)C` (some centres not stated) the EC50 [1] was 0.12 µM, the IC50 [2] was 12.2 µM and the IC50 [3] was greater than 35.8 µM. For the same molecule, the EC50 [4] was 0.17 µM, the TI [5] was 71 and the selectivity ratio [5] was greater than 277.

In the case of `CC(=O)O[C@@H]1[C@H](OC(=O)C23CCC(C)(C(=O)O2)C3(C)C)c2c(ccc3c(=O)cc(-c4ccccc4)oc23)OC1(C)C` (some centres not stated), the EC50 [1] is reported as 2.24 µM, the IC50 [2] is reported as 6.25 µM and the IC50 [3] is reported as greater than 44.6 µM. For the same molecule, the EC50 [4] was 4.46 µM.

Work on `Cc1cc(=O)c2ccc3c(c2o1)[C@@H](OC(=O)C12CCC(C)(C(=O)O1)C2(C)C)[C@@H](OC(=O)C12CCC(C)(C(=O)O1)C2(C)C)C(C)(C)O3` (some centres not stated) yielded an EC50 [1] of 0.0031 µM, an IC50 [2] of 11.8 µM and an IC50 [3] of 27.3 µM. For the same molecule, the EC50 [4] was 0.19 µM, the TI [5] was 8600 and the selectivity ratio [5] was 62.5.

In the case of `Cc1coc2c3c(ccc2c1=O)OC(C)(C)[C@H](OC(=O)C12CCC(C)(C(=O)O1)C2(C)C)[C@@H]3OC(=O)C12CCC(C)(C(=O)O1)C2(C)C` (some centres not stated), the EC50 [1] is reported as 0.00099 µM, the IC50 [2] is reported as 3.14 µM and the IC50 [3] is reported as 14.7 µM. It also gave an EC50 [4] of 1.28 µM.

With `CC1(C)Oc2ccc3c(=O)c(-c4ccccc4)coc3c2[C@@H](OC(=O)C23CCC(C)(C(=O)O2)C3(C)C)[C@H]1OC(=O)C12CCC(C)(C(=O)O1)C2(C)C` (some centres not stated) the EC50 [6] was “No suppression”, the EC50 [1] was 1.54 µM and the IC50 [3] was greater than 35.8 µM. It also gave a selectivity ratio [5] of 23.3.

For `CCOCc1cc(=O)c2ccc3c(c2o1)[C@@H](OC(=O)C12CCC(C)(C(=O)O1)C2(C)C)[C@@H](OC(=O)C12CCC(C)(C(=O)O1)C2(C)C)C(C)(C)O3` (some centres not stated), the EC50 [1] was 0.1 µM, the IC50 [2] was greater than 12.5 µM and the IC50 [3] was 15.1 µM. It also gave an EC50 [4] of 0.37 µM, a TI [5] of 151 and a selectivity ratio [5] greater than 34.

`Cc1oc2c3c(ccc2c(=O)c1C)OC(C)(C)[C@H](OC(=O)C12CCC(C)(C(=O)O1)C2(C)C)[C@@H]3OC(=O)C12CCC(C)(C(=O)O1)C2(C)C` (some centres not stated) gave an EC50 [1] of 0.007 µM, an IC50 [2] of 4.72 µM and an IC50 [3] of 11.3 µM. It also gave an EC50 [4] of 0.31 µM.

Molecule `CCOCc1cc(=O)c2ccc3c(c2o1)[C@@H](OC(=O)C12CCC(C)(C(=O)O1)C2(C)C)[C@@H](OC(=O)C(C)C)C(C)(C)O3` (some centres not stated) has an EC50 [1] of 0.62 µM, an IC50 [2] greater than 17.5 µM and an IC50 [3] greater than 43.9 µM. It also gave an EC50 [4] of 1.09 µM.

`CCc1cc(=O)c2ccc3c(c2o1)[C@@H](OC(=O)C12CCC(C)(C(=O)O1)C2(C)C)[C@@H](OC(=O)C(C)C)C(C)(C)O3` (some centres not stated) showed an EC50 [1] of 0.25 µM, an IC50 [2] greater than 18.5 µM and an IC50 [3] greater than 46.3 µM. The EC50 [4] was 0.28 µM and the TI [5] was 182 and > 66.7.

With `Cc1cc(=O)c2ccc3c(c2o1)[C@@H](OC(=O)C12CCC(C)(C(=O)O1)C2(C)C)[C@@H](OC(=O)CC(C)C)C(C)(C)O3` (some centres not stated) the EC50 [1] was 0.0057 µM, the IC50 [2] was 13 µM and the IC50 [3] was greater than 32.2 µM. The EC50 [4] was 0.59 µM.

`CCCc1cc(=O)c2ccc3c(c2o1)[C@@H](OC(=O)C12CCC(C)(C(=O)O1)C2(C)C)[C@@H](OC(=O)C12CCC(C)(C(=O)O1)C2(C)C)C(C)(C)O3` (some centres not stated) showed an EC50 [1] of 0.02 µM, an IC50 [2] of 37.6 µM and an IC50 [3] greater than 37.6 µM. The EC50 [4] was 0.14 µM.

For `CC1(C)Oc2ccc3c(=O)ccoc3c2[C@@H](OC(=O)C23CCC(C)(C(=O)O2)C3(C)C)[C@H]1OC(=O)C12CCC(C)(C(=O)O1)C2(C)C` (some centres not stated), the EC50 [6] was “No suppression”, the EC50 [1] was 0.0013 µM and the IC50 [3] was 14.2 µM. For the same molecule, the selectivity ratio [5] was 11100.

`Cc1cc(=O)oc2c3c(ccc12)OC(C)(C)[C@H](OC(=O)C12CCC(C)(C(=O)O1)C2(C)C)[C@@H]3OC(=O)C12CCC(C)(C(=O)O1)C2(C)C` (some centres not stated) gave an EC50 [1] of 0.0059 µM, an IC50 [2] greater than 15.7 µM and an IC50 [3] greater than 39.3 µM. For the same molecule, the EC50 [4] was 9.43 µM.

With `CCc1cc(=O)c2ccc3c(c2o1)[C@@H](OC(=O)C12CCC(C)(C(=O)O1)C2(C)C)[C@@H](OC(=O)C12CCC(C)(C(=O)O1)C2(C)C)C(C)(C)O3` (some centres not stated) the EC50 [1] was 0.00032 µM, the IC50 [2] was 43.1 µM and the IC50 [3] was 37.2 µM. It also gave an EC50 [4] of 0.06 µM.

`Cc1cn([C@H]2C[C@H](N=[N+]=[N-])[C@@H](CO)O2)c(=O)[nH]c1=O` [ZIDOVUDINE] gave an EC50 [1] of 0.04 µM, an IC50 [2] greater than 37.5 µM and an IC50 [3] of 1870 µM. The EC50 [4] was 0.1 µM.
